Data taken from ChEMBL document CHEMBL4342526, “Exploration of the Structural Space in 4(3H)-Quinazolinone Antibacterials” (J Med Chem, 2020).
Values after ≈ are worked out from the molar mass of the structure shown.

Experiments:
[1] = Volume of distribution in ICR mouse at 10 mg/kg, iv by UV-UPLC analysis; type: ADME, organism-based; conditions: in vivo
Outline: (§1)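 Female ICR mice, 6–8 weeks old, 20–25 g. Each received 50 μL by tail-vein injection (5 or 10 mg/kg) of a filter-sterilized 2 or 4 mg/mL solution in 20% DMSO/10% Tween-80/70% water. Terminal blood was collected and plasma harvested by centrifugation. Plasma was precipitated with acetonitrile containing internal standard, and the supernatant was analyzed by C18 UPLC with UV detection at 285 nm.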

[2] = target: T1, MecA (Staphylococcus aureus) (UniProt Q7DHH4); assay: Binding affinity to PBP2a in clindamycin/erythromycin/spectinomycin-resistant mec-positive Staphylococcus aureus NRS70 assessed potentiation of piperacillin and tazobactam-induced bactericidal activity by measuring log reduction in bacterial count at 0.5 times MIC measured after 24 hrs by time-kill assay
T1 sequence (whole entry): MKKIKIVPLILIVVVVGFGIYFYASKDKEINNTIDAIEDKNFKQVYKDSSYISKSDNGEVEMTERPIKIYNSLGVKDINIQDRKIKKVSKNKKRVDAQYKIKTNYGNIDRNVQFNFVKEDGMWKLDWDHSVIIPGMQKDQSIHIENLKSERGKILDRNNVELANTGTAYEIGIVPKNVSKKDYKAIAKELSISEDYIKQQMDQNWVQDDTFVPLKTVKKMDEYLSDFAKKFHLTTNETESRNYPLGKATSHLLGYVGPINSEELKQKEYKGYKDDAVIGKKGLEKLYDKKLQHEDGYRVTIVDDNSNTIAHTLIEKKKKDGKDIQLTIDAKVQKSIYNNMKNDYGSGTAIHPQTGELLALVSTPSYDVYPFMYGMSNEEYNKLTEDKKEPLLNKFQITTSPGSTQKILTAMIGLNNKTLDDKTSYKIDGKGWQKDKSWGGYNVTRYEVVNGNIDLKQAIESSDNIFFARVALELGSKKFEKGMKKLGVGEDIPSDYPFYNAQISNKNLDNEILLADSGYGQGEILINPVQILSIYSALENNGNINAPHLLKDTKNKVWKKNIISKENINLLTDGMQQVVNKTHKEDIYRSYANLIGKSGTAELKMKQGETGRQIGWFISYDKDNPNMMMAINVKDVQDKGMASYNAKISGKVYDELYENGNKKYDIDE

Streptococcus pneumoniae = assay: Antibacterial activity against Streptococcus pneumoniae ATCC 49619 measured after 16 to 20 hrs by microdilution method; type: functional
Outline: (§2)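 CLSI broth microdilution: two-fold serial dilutions in triplicate in cation-adjusted Mueller–Hinton broth with 2% NaCl, inoculum 5 × 10^5 CFU/mL, incubated at 37 °C for 16–20 h. MIC is the lowest concentration preventing visible growth.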

Bacillus licheniformis = assay: Antibacterial activity against Bacillus licheniformis ATCC 12759 measured after 16 to 20 hrs by microdilution method; type: functional; outline: as §2
Staphylococcus aureus [3] = assay: Selectivity ratio of MIC for Staphylococcus aureus ATCC 29213 in presence of bovine serum albumin to MIC for Staphylococcus aureus ATCC 29213 in absence of bovine serum albumin; type: functional
Outline: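 S. aureus ATCC29213 MIC was run by CLSI microdilution in cation-adjusted Mueller–Hinton broth plus 2% NaCl, with and without 0.5% bovine serum albumin. Compounds were two-fold serially diluted in triplicate, inoculum was 5 × 10^5 CFU/mL, and plates were incubated at 37 °C for 16–20 h. The endpoint was the lowest concentration with no visible growth.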

[4] = tested on: Staphylococcus haemolyticus; assay: Antibacterial activity against Staphylococcus haemolyticus ATCC 29970 measured after 16 to 20 hrs by microdilution method; type: functional; outline: as §2
Staphylococcus aureus [5] = assay: Bactericidal activity against methicillin resistant Staphylococcus aureus NRS70 infected in ICR mouse model of neutropenic thigh infection assessed as log reduction in bacterial count in thigh at 40 mg/kg, sc administered at 8 hrs interval for 3 times starting from 1 hr post infection and measured 24 hrs post infection; type: functional
Outline: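 Female ICR mice (6–8 weeks, 20–25 g) made neutropenic with cyclophosphamide 200 mg/kg ip at 4 and 1 days pre-infection; 0.1 mL NRS70 at 1 × 10^6 CFU/mL in brain heart infusion injected into right thigh; drug in 10% DMSO/90% water sc every 8 h ×3 from 1 h post-infection; thigh CFU counted at 24 h; n = 8/group; mean ± SEM, one-way ANOVA with Tukey test.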

[6] = Clearance in ICR mouse at 10 mg/kg, iv by UV-UPLC analysis relative to hepatic blood flow; type: ADME, organism-based; conditions: in vivo; outline: as §1
Staphylococcus aureus [7] = assay: Antibacterial activity against clindamycin/erythromycin/spectinomycin-resistant mec-positive Staphylococcus aureus NRS70 measured after 16 to 20 hrs by microdilution method; type: functional
Outline: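 CLSI broth microdilution; two-fold serial compound dilutions in triplicate in cation-adjusted Mueller–Hinton broth with 2% NaCl, inoculum 5 × 10^5 CFU/mL; 37 °C for 16–20 h; MIC = lowest concentration with no visible growth.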

N#Cc1ccc(/C=C/c2nc3ccccc3c(=O)n2-c2cc(C(=O)O)ccc2F)cc1
Vd [1]: 0.19 L/kg
log(activity) [2]: > 3
MIC (Streptococcus pneumoniae): 8 µg/mL (≈ 19.4 µM)
MIC (Bacillus licheniformis): > 128 µg/mL
selectivity ratio (Staphylococcus aureus [3]): <=4
MIC [4]: 4 µg/mL (≈ 9.72 µM)
log(activity) (Staphylococcus aureus [5]): 0.78
CL [6]: < 10%
MIC (Staphylococcus aureus [7]): 0.5 µg/mL (≈ 1.22 µM)
